Laboratory results published in ChEMBL document CHEMBL4334424, “The winding road of the uvaretin class of natural products: from total synthesis to bioactive agent discovery” (Medchemcomm, 2019).
Activity calls are given as the source filed them. The calls are words filed in the database; no cut-off is given here.

Key:
[1] = test system: HeLa; experiment: Cytotoxicity against human HeLa cells assessed as reduction in cell viability incubated for 72 hrs by alamar blue assay; format: functional, cell-based
Method in brief: (§1)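 Adherent cells were seeded at 1500 cells/well in 384-well plates and allowed 2–3 h to attach. Compounds in DMSO, diluted in media over 31.6 nM–200 μM, were tested in triplicate for 72 h continuous exposure at 37 °C, 5% CO2. Alamar Blue was added for the final 3 h and fluorescence read (ex 560/em 590 nm). IC50 was fitted from ≥3 independent experiments.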

[2] = test system: U-937; experiment: Cytotoxicity against human U937 cells assessed as reduction in cell viability incubated for 72 hrs by alamar blue assay; format: functional, cell-based; conditions: U-937, 72 h
Method in brief: (§2)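 Suspension cells (2200/well, 384-well) were added directly onto compound in media with no attachment period. Compounds spanned 31.6 nM–200 μM in triplicate, with 72 h exposure at 37 °C, 5% CO2. Alamar Blue was added for the last 3 h and fluorescence read (ex 560/em 590 nm). IC50 came from ≥3 independent experiments.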

[3] = test system: A549; experiment: Cytotoxicity against human A549 cells assessed as reduction in cell viability incubated for 72 hrs by alamar blue assay; format: functional, cell-based; conditions: A549, 72 h; method in brief: as §1
[4] = test system: MIA PaCa-2; experiment: Cytotoxicity against human MIAPaCa2 cells assessed as reduction in cell viability incubated for 72 hrs by alamar blue assay; format: functional, cell-based; conditions: MIA PaCa-2, 72 h; method in brief: as §1
[5] = test system: REH; experiment: Cytotoxicity against human REH cells assessed as reduction in cell viability incubated for 72 hrs by alamar blue assay; format: functional, cell-based; method in brief: as §2
[6] = test system: HCT-116; experiment: Cytotoxicity against human HCT116 cells assessed as reduction in cell viability incubated for 72 hrs by alamar blue assay; format: functional, cell-based; conditions: HCT-116, 72 h; method in brief: as §1
[7] = test system: MIA PaCa-2; experiment: Cytotoxicity against human MIAPaCa2 cells assessed as cell viability at 2.5 uM incubated for 72 hrs in presence of 10 uM 6TP by alamar blue assay (reference value: 6.9 %); format: functional
Method in brief: (§3)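 Combination assay in 96-well plates with 100 μL final volume and 1% DMSO. Two test-compound concentrations were crossed with five 6TP concentrations, then cells were added (4000/well adherent, 7000/well suspension). Plates ran 72 h at 37 °C, 5% CO2, with Alamar Blue viability read-out and ≥3 independent experiments. Combination index was calculated by the Chou–Talalay method.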

[8] = test system: MIA PaCa-2; experiment: Cytotoxicity against human MIAPaCa2 cells assessed as cell viability at 2.5 uM incubated for 72 hrs in presence of 25 uM 6TP by alamar blue assay (reference value: 6.4 %); format: functional; method in brief: as §3
[9] = test system: MIA PaCa-2; experiment: Cytotoxicity against human MIAPaCa2 cells assessed as cell viability at 2.5 uM incubated for 72 hrs in presence of 50 uM 6TP by alamar blue assay (reference value: 13.8 %); format: functional; method in brief: as §3
[10] = test system: MIA PaCa-2; experiment: Cytotoxicity against human MIAPaCa2 cells assessed as cell viability at 2.5 uM incubated for 72 hrs in presence of 100 uM 6TP by alamar blue assay (reference value: 30.7 %); format: functional; method in brief: as §3
[11] = test system: MIA PaCa-2; experiment: Cytotoxicity against human MIAPaCa2 cells assessed as cell viability at 5 uM incubated for 72 hrs in presence of 10 uM 6TP by alamar blue assay (reference value: 6.9 %); format: functional; method in brief: as §3
[12] = test system: MIA PaCa-2; experiment: Cytotoxicity against human MIAPaCa2 cells assessed as cell viability at 5 uM incubated for 72 hrs in presence of 25 uM 6TP by alamar blue assay (reference value: 6.4 %); format: functional; method in brief: as §3
[13] = test system: MIA PaCa-2; experiment: Cytotoxicity against human MIAPaCa2 cells assessed as cell viability at 5 uM incubated for 72 hrs in presence of 50 uM 6TP by alamar blue assay (reference value: 13.8 %); format: functional; method in brief: as §3
[14] = test system: MIA PaCa-2; experiment: Cytotoxicity against human MIAPaCa2 cells assessed as cell viability at 5 uM incubated for 72 hrs in presence of 100 uM 6TP by alamar blue assay (reference value: 30.7 %); format: functional; method in brief: as §3
[15] = test system: MIA PaCa-2; experiment: Cytotoxicity against human MIAPaCa2 cells assessed as combinational index at 2.5 uM incubated for 72 hrs in presence of 25 uM 6TP by alamar blue assay; format: functional; method in brief: as §3
[16] = test system: MIA PaCa-2; experiment: Cytotoxicity against human MIAPaCa2 cells assessed as combinational index at 2.5 uM incubated for 72 hrs in presence of 50 uM 6TP by alamar blue assay; format: functional; method in brief: as §3
[17] = test system: MIA PaCa-2; experiment: Cytotoxicity against human MIAPaCa2 cells assessed as combinational index at 2.5 uM incubated for 72 hrs in presence of 100 uM 6TP by alamar blue assay; format: functional; method in brief: as §3
[18] = test system: MIA PaCa-2; experiment: Cytotoxicity against human MIAPaCa2 cells assessed as combinational index at 2.5 uM incubated for 72 hrs in presence of 200 uM 6TP by alamar blue assay; format: functional; method in brief: as §3
[19] = test system: MIA PaCa-2; experiment: Cytotoxicity against human MIAPaCa2 cells assessed as combinational index at 5 uM incubated for 72 hrs in presence of 25 uM 6TP by alamar blue assay; format: functional; method in brief: as §3
[20] = test system: MIA PaCa-2; experiment: Cytotoxicity against human MIAPaCa2 cells assessed as combinational index at 5 uM incubated for 72 hrs in presence of 50 uM 6TP by alamar blue assay; format: functional; method in brief: as §3
[21] = test system: MIA PaCa-2; experiment: Cytotoxicity against human MIAPaCa2 cells assessed as combinational index at 5 uM incubated for 72 hrs in presence of 100 uM 6TP by alamar blue assay; format: functional; method in brief: as §3
[22] = test system: MIA PaCa-2; experiment: Cytotoxicity against human MIAPaCa2 cells assessed as combinational index at 5 uM incubated for 72 hrs in presence of 200 uM 6TP by alamar blue assay; format: functional; method in brief: as §3
[23] = test system: MIA PaCa-2; experiment: Cytotoxicity against human MIAPaCa2 cells assessed as cell viability at 2.5 uM incubated for 72 hrs by alamar blue assay (reference value: 0 %); format: functional; conditions: MIA PaCa-2, 72 h, read-out: Activity; method in brief: as §3
[24] = test system: MIA PaCa-2; experiment: Cytotoxicity against human MIAPaCa2 cells assessed as cell viability at 5 uM incubated for 72 hrs by alamar blue assay (reference value: 0 %); format: functional; conditions: MIA PaCa-2, 72 h, read-out: Activity; method in brief: as §3
[25] = test system: HeLa; experiment: Cytotoxicity against human HeLa cells assessed as reduction in cell viability incubated for 72 hrs in presence of doxorubicin by alamar blue assay; format: functional
Method in brief: (§4)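 Same combination format as the 6TP study, with the cytotoxic partner (doxorubicin, etoposide or paclitaxel) combined with test compound. Cells were at 4000/well (adherent) in 100 μL, 1% DMSO, for 72 h at 37 °C, 5% CO2, with Alamar Blue viability read-out. Combination index was derived by the Chou–Talalay protocol and reported as a median.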

[26] = test system: U-937; experiment: Cytotoxicity against human U937 cells assessed as reduction in cell viability incubated for 72 hrs in presence of 6TP by alamar blue assay; format: functional; method in brief: as §3
[27] = test system: HCT-116; experiment: Cytotoxicity against human HCT116 cells assessed as reduction in cell viability incubated for 72 hrs in presence of 6TP by alamar blue assay; format: functional, cell-based; method in brief: as §3
[28] = test system: HCT-116; experiment: Cytotoxicity against human HCT116 cells assessed as reduction in cell viability incubated for 72 hrs in presence of paclitaxel by alamar blue assay; format: functional, cell-based; method in brief: as §4
[29] = test system: HCT-116; experiment: Cytotoxicity against human HCT116 cells assessed as reduction in cell viability incubated for 72 hrs in presence of etoposide by alamar blue assay; format: functional, cell-based; method in brief: as §4
[30] = test system: HCT-116; experiment: Cytotoxicity against human HCT116 cells assessed as reduction in cell viability incubated for 72 hrs in presence of doxorubicin by alamar blue assay; format: functional, cell-based; method in brief: as §4

Row | Compound | IC50 [1] [µM] | IC50 [2] [µM] | IC50 [3] [µM] | IC50 [4] [µM] | IC50 [5] [µM] | IC50 [6] [µM] | further results
1 | COCOc1cc(OCOC)c(C(C)=O)c(OCOC)c1 | > 20 | 11.7 | > 20 | 6.1 | > 20 | > 20 | 
2 | COCOc1cc(OCOC)c(C(=O)/C=C/c2ccccc2)c(OCOC)c1 | 11.5 | 8.1 | 8.4 | 11.8 | > 20 | > 20 | Activity [7]: 14.2%; Activity [8]: 15%; Activity [9]: 16.9%; Activity [10]: 17.6%; Activity [11]: 18.4%; Activity [12]: 17.3%; Activity [13]: 17%; Activity [14]: 19.3%; CI [15]: 0.24; CI [16]: 0.56; CI [17]: 0.96; CI [18]: 1.79; CI [19]: 0.47; CI [20]: 0.57; CI [21]: 1.01; CI [22]: 2.09; viability at 2.5 µM [23]: 21.1%; viability at 5 µM [24]: 20%
3 | COCOc1cc(O)c(C(C)=O)c(OCOC)c1 | 12.2 | 7.4 | > 20 | > 20 | > 20 | > 20 | 
4 | COc1cc(OC)c(C(=O)CCc2ccccc2)c(OC)c1Cc1ccccc1O | > 20 | > 20 | > 20 | > 20 | > 20 | > 20 | CI [25]: 0.11; CI [26]: 0.22
5 | C=CCOc1ccccc1Cc1c(OC)cc(OC)c(C(=O)/C=C/c2ccccc2)c1OC | 5.8 | 7.5 | 8.5 | 9.4 | 12.6 | > 20 | 
6 | COCOc1cc(OC)cc(OC)c1C(C)=O | 14 | 13.3 | 16.9 | > 20 | > 20 | > 20 | 
7 | COc1cc(OC)c(C(=O)/C=C/c2ccccc2)c(OC)c1Cc1ccccc1O | 2.7 | 4.2 | 9.3 | 4.1 | > 20 | 18.6 | Activity [27]: inactive; Activity [28]: inactive; Activity [29]: inactive; CI [25]: 0.12
8 | COCOc1cc(OC)cc(OC)c1C(=O)/C=C/c1ccccc1 | 4.8 | 2.5 | 3.5 | 5.6 | 19.4 | > 20 | 
9 | COc1cc(O)c(Cc2ccccc2O)c(O)c1C(=O)/C=C/c1ccccc1 | 4.6 | 2.3 | 4.3 | 5.1 | > 20 | 19.5 | Activity [30]: inactive; Activity [27]: inactive; Activity [29]: inactive
